Sampled rows, rich in hits. Any-hit rate of the full collection: about 1.9%.
bCat nuc transl = modulators of beta-catenin nuclear translocation, primary screen, imaging, HeLa cells, immunofluorescence, high-content | nuclear translocation activity, % at 5 µM | 190,000 compounds, 0.3% hits;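 active = nuclear translocation activity above 50% at 5 µM, with a well cell count of 50 or more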;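 note: per-cell ratio of nuclear to cytoplasmic median beta-catenin stain intensity; plate controls were DMSO negative control for no effect and GSK-3 inhibitor IX positive control for full effect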
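System: Human HeLa cells, endogenous beta-catenin | Compound dosing: 5 µM primary, 0.02–20 µM confirmation | Timing: 24 h compound exposure at 37°C, 5% CO2 | Measured by: Fluorescence imaging of beta-catenin antibody stain plus DAPI | Read-out basis: % activation of per-cell nuclear versus cytoplasmic median beta-catenin signal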
MT stabilizer = microtubule stabilizers in HeLa cells, primary screen, imaging, high-content imaging. AID 2205, 2009. HeLa tubulin immunostaining HCS, 24 h; share of cells brighter than vehicle mean+2SD. 200,000 compounds, 0.83% hits. % tubulin-high responders, % at 10 µM;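 active = plate Z-score above 3 for both tubulin-high and condensed-nucleus cell shares, with cell loss under 80%, at 10 µM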;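 note: anti alpha tubulin signal scored within the nucleus-defined area of each cell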
ROMK primary = ROMK potassium channel modulators, primary screen, cell-based, thallium flux, MLSMR library; B-score at 10 µM; 130,000 compounds, 2% hits; ATP-sensitive inward rectifier potassium channel 1 (Homo sapiens), P48048; Tet-inducible ROMK, thallium flux fluorescence; actives lie on both sides;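 active = signal ratio slope over the read window, or its plate-corrected B-score, at least 3 SD from the plate mean, either direction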;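 note: B-score of the F/F0 ratio slope over 7 to 12 s after thallium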
Target sequence (P48048 whole entry, looked up): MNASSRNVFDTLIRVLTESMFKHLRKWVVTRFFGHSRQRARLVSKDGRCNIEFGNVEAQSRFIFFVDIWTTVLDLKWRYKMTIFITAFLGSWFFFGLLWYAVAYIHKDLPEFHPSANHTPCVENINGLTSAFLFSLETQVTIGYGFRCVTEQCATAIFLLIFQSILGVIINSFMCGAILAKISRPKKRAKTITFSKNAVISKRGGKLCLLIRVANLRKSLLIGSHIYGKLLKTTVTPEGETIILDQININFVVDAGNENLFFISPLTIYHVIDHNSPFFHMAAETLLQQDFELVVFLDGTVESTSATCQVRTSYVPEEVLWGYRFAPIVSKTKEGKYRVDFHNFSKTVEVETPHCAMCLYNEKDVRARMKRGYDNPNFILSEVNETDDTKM
Starred values were filed as active, the others as inactive; . = no result shown.

SMILES	bCat nuc transl	MT stabilizer	ROMK primary
CC1CC(C)CN(Cc2nc(N)nc(Nc3ccccc3)n2)C1 (centres undefined)	2.2	1.9	.
CSCCC(NC(=O)COc1cccc2ccccc12)C(=O)O (centres undefined)	-1.0	.	.
Cc1nc(C)c(-c2csc(Nc3cccc(O)c3)n2)s1	1.0	7.2	0.554
CCC(=O)Nc1ccc(C(=O)CSc2nnc(-c3ccc(NS(=O)(=O)CC)cc3)o2)cc1OC	0.7	.	.
COc1cccc(NC(=O)Nc2ccccc2C(N)=O)c1	-3.1	2.6	0.359
O=C(CSc1nncn1-c1cccnc1)N(c1ccccc1)c1ccccc1	4.2	1.2	0.851
CCC(Br)C(=O)Nc1ccc(OC)cc1 (centres undefined)	1.2	3.1	-0.203
CC(C)(C)C1CCC(C(=O)OCC(=O)N2CCN(C(=O)c3ccco3)CC2)CC1 (centres undefined)	-1.9	7.6	0.736
CC(=O)c1nnn(-c2ccc([N+](=O)[O-])cc2)c1C	-0.4	2.5	0.639
COc1ccc(-n2c(C)cc(C(=O)CN3C(=O)C(=O)N(Cc4ccccc4)C3=O)c2C)cc1	6.4	12.8*	0.0876
Cc1ccc(Cl)cc1NC1=C/C(=N\S(=O)(=O)c2cccs2)c2ccccc2C1=O	.	32.8*	-1.64
CCCCN1/C(=C/c2ccc3ccccc3[n+]2CC)Sc2ccccc21	1.3	7.9	.
CC(=O)Nc1ccc(C(=O)OCC(=O)NCc2ccc(Cl)cc2)cc1	50.5*	31.9*	.
Cc1ccc(Nc2cc(C)nc(NCc3ccccc3)n2)cc1	-0.5	30.1*	0.0974
COC(=O)c1ccc(Nc2cc(C)nc3ccc(C)cc23)cc1	62.4*	.	.
Clc1ncnc2scc(-c3ccccc3)c12	-3.0	2.0	.
O=C(CCSCc1ccc(Cl)cc1)NC1CCCC1	1.9	4.5	0.904
CCOC(=O)/C=c1\s/c(=C\c2c(OC)ccc3ccccc23)c(=O)n1CC(=O)NCC1CCCO1 (centres undefined)	190.2*	14.0	-1.64
Cc1ccc(C(=O)NNC(=S)NC(=O)COc2ccccc2)cc1	0.4	1.6	6.61*
C=CCNC(=O)NC(=O)CSc1nnc(C(F)(F)F)n1C	-0.3	2.4	.
O=C(c1ccc(S(=O)(=O)c2ccccc2Cl)c([N+](=O)[O-])c1)N1CCCCCC1	-2.0	3.7	-2.1
CCOC(=O)N1CCN(c2c(F)cc3[nH]c(=S)[nH]c3c2Br)CC1	-0.6	47.1*	.
CC(C)OCCCNCC(O)c1ccccc1 (centres undefined)	-0.4	2.4	-0.681
Cc1cc(NC(=O)CCSc2ccccc2)no1	0.2	2.2	0.143
Cc1ccn2c(-c3csc(NCc4ccco4)n3)c(C)nc2c1	-2.6	4.3	.
SMILES	bCat nuc transl	MT stabilizer	ROMK primary
COc1ccc(/C=N/NC(=O)c2ccc(Cl)cc2Cl)cc1COC(C)=O	1.9	21.1*	2.24
CC1(C)C(=O)CC[C@]2(C)C3C(=O)C=C4[C@H]5C[C@@](C)(C(=O)O)CC[C@]5(C)CC[C@]4(C)[C@]3(C)CC[C@@H]12 (some centres undefined)	-1.5	.	.
CC1(C(=O)Oc2ccccc2)Cc2ccccc2C(=O)O1 (centres undefined)	-3.6	2.3	-0.00419
Cc1ccccc1NC(=O)c1ccc(CN(c2ccccc2)S(=O)(=O)c2ccccc2)cc1	0.4	2.8	-0.883
CC(C)(C)C(=O)NC(=S)NNC(=O)c1ccncc1	-0.5	3.0	-0.408
Cc1c(NC(=O)/C(C#N)=C/c2ccc(-c3cc(Cl)ccc3Cl)o2)c(=O)n(-c2ccccc2)n1C	0.6	4.6	.
Cc1c(C(=O)NC(=S)Nc2ccc3c4c(cccc24)CC3)cccc1[N+](=O)[O-]	1.9	6.1	.
CCCc1[nH]nc2c1C(c1ccc(OC)cc1OC)C(C#N)=C(N)O2 (centres undefined)	.	3.2	.
CC(=O)C1=C(O)CC(c2ccccc2)CC1=NCCc1c(C)[nH]c2ccc(C)cc12 (centres undefined)	-2.3	4.8	1.34
CCOc1cc(-c2cc(-c3ccc(C)cc3)nc(N)c2C#N)ccc1O	68.7*	49.0*	0.33
COc1ccccc1/C=c1\sc2nc(-c3ccco3)nn2c1=O	-0.1	7.5	0.254
Cc1cccc(N2CCN(C(=O)c3ccoc3C)CC2)c1C	0.3	4.1	-0.586
O=C(/C=C/c1ccccc1)Nc1ccc(Br)cn1	2.0	34.1	0.474
Cc1ccc(S(=O)(=O)N(C)c2ccc(N)cc2)cc1	-3.7	2.2	.
CCCCSc1nc(SCC(=O)NCc2ccco2)c2c3c(sc2n1)COC(C)(CC)C3 (centres undefined)	2.9	3.2	.
Cc1noc(C)c1COc1cccc(C(=O)NCCc2c[nH]c3ccccc23)c1	-1.4	23.9*	-0.103
Cc1c(C(=O)OCCOC(C)C)[nH]c2c1C(=O)CC(c1ccco1)C2 (centres undefined)	118.1*	6.5	.
Oc1ccc(C2=NNC(=NCc3ccc4c(c3)OCO4)SC2)c(O)c1	117.0*	10.8	.
COc1ccc(Nc2nc(-c3ccc4c(c3)NC(=O)CO4)cs2)cc1	-2.0	3.8	0.0352
Fc1ccc2c(c1)C(c1ccncc1)=NNC(c1cccnc1)=N2	-1.0	2.9	.
O=C(O)CCCCCCCCCCP(=O)(c1ccccc1)c1ccccc1	0.0	.	0.0176
O=C1CC(c2cccc(Br)c2)c2cc3c(cc2N1)CCC3 (centres undefined)	-0.1	28.1*	.
Cc1ccc(C(=O)Nc2cc3ccccc3oc2=O)cc1	84.1*	32.7*	0.0335
CC(C)NC(=O)[C@H](CSCc1ccccc1)N1Cc2ccccc2C1=O	2.5	3.2	-0.133
Nc1c(C(=O)N/N=C/c2ccc([N+](=O)[O-])cc2)sc2nnc(-c3ccccc3)c(-c3ccccc3)c12	0.4	.	0.483
SMILES	bCat nuc transl	MT stabilizer	ROMK primary
Cc1ccc(-c2nnc(Oc3ccc(NC(=O)c4ccccc4)cc3)c3ccccc23)cc1	-0.3	7.6	.
Cc1cc(C(=O)N/N=C/c2ccc[nH]2)no1	0.2	2.0	0.387
CCOc1c(OC)cccc1C1CC(=O)Nc2cc(OC)c(OC)cc21 (centres undefined)	-0.5	9.2	.
Cc1nc(SCCOc2ccccc2F)[nH]c(=O)c1Cc1ccccc1	-1.5	4.4	0.252
CC(C)c1cccc(C(C)C)c1NC(=O)c1ccccc1	-2.6	4.0	.
Cn1c(NC(=O)c2ccco2)c(-c2ccc(Cl)cc2)c(=O)c2ccccc21	-3.5	3.0	.
COc1ccc(C2CC(=O)c3c([nH]c(C(=O)OC(C)C)c3C)C2)cc1OC (centres undefined)	-1.0	5.3	-0.769
CS(=O)(=O)Nc1cccc(C2=NN(S(C)(=O)=O)C(c3ccc4c(c3)OCO4)C2)c1 (centres undefined)	-0.3	17.0*	0.209
Cc1cc(NC(=S)NC(=O)c2ccccc2)ccc1-c1cc2ccccc2oc1=O	0.1	15.5*	-0.226
CC1CC(C)CN(Cc2nc(N)nc(Nc3ccc4ccccc4c3)n2)C1 (centres undefined)	39.8	46.1*	.
CCN1C(=O)c2cccc3c(NC(=O)c4ccc(OC)c(OC)c4)ccc1c23	-3.5	2.5	.
CCN1CCN(C(c2ccccc2F)c2nnnn2Cc2ccc3c(c2)OCO3)CC1 (centres undefined)	-3.2	6.1	-2.22*

High-throughput results: PubChem BioAssay, several laboratories
